Test results from paper PMC3817951 (Journal of immunology (Baltimore, Md. : 1950), 2013).
Several values for one entry are separate records, joined by “and”; a condition that tells them apart may be missing. Equal entries are not always repeated. Entries after “also recorded” stand apart in the source; their conditions may differ. Where two headings read alike, the source gives them in different places.

Columns and labels:
[1] = tested on: murine iNKT hybridoma N38-2C12 (Vα14Vβ8.2b); assay: In vitro stimulation of iNKT hybridoma 2C12 with glycolipid pulsed BMDCs; type: cell-based, mouse; conditions: for IL-2 production (ELISA): BMDCs loaded 100 ng/ml for 20 h, co-culture with 2C12 for 16 hours
Procedure, shortened: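 Hybridoma kept in cDMEM (DMEM, 10% FCS, glutamine, pen/strep, 2-mercaptoethanol). BMDCs grown 10 days with GM-CSF, pulsed 20 h with 100 ng/ml glycolipid. 5×10^4 hybridoma cells plus 10^5 BMDCs at 37°C. Secreted IL-2 by ELISA at 16 h (n=6). Intracellular IL-2 at 4 h. TCRβ by flow at 24 h with CD45.1 BMDCs, gated CD45.2+CD45.1−7AAD−.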

CD1d [2] = assay: Cellular assay of stability of the glycolipid-CD1d complex; type: cell-based, mouse; conditions: BMDCs loaded 100 ng/mL 20 hours, wash-off 4h to 48h
Procedure, shortened: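 BMDCs grown 10 days with GM-CSF, then pulsed 20 h with 100 ng/mL glycolipid and washed. Cells were held in medium for 4–48 h, and released glycolipid was washed off. They were then co-cultured with 2C12 hybridoma (5×10^4 hybridoma:10^5 BMDCs, cDMEM, 37°C). IL-2 in the medium, normalised to the 4 h point, indicates remaining loaded CD1d. Mean ± s.e.m., n=6.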

CD1d [3] = conditions: compared with CD1d-α-GalCer complexes; cited from earlier work
TCR = assay: Surface plasmon resonance: TCR binding to mCD1d-glycolipid complexes; parameters: species or system mouse; conditions: for Kd: SPR, TCR towards glycolipid presented by mCD1d, 25°C, Langmuir 1:1 model
Procedure, shortened: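 Biotinylated birA-tagged mouse CD1d loaded overnight with 6-fold molar excess glycolipid (DMSO stock 1 mg/ml). 500–600 RU of complex captured on streptavidin chip. TCR injected at 0.0156–2 μM in 10 mM Hepes, 150 mM NaCl, 3 mM EDTA, pH 7.4, for 1.5–3 min. Dissociation 45 min at 25°C. Empty-CD1d reference subtracted, Langmuir 1:1 fit. Three runs, separate TCR preparations.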

iNKT cells [4] = type: in vivo, C57BL/6 mice; conditions: for IFN-γ levels (Figure 2 panel b, IL-12 panel): at 16 hours
iNKT cells [5] = type: in vivo, C57BL/6 mice; conditions: for serum IL-12 levels / serum IFN-γ levels: 16 hours after injection of 5 μg glycolipid (i.p.)
Procedure, shortened: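 C57BL/6 mice aged 5–12 weeks received 5 μg glycolipid i.p. in PBS. Glycolipid solubilised in PBS or vehicle (sucrose/deoxycholate/Tween 20), heated 20 min at 80°C, sonicated 10 min. Serum cytokines measured 16 h after injection. Mean ± s.e.m. of at least sixteen mice, pooled from two independent experiments.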

human iNKT cells = type: cell-based
Procedure, shortened: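 Sorted, expanded iNKT cells from healthy adult donors. Autologous PBMCs isolated by density centrifugation, incubated overnight with glycolipid (100 ng/ml), washed and irradiated (40 Gy). 5x10^4 iNKT cells cultured with 10^5 PBMCs in RPMI 1640 plus 10% human AB serum, pyruvate, non-essential amino acids and pen/strep. Supernatant cytokines at 24 h by cytometric bead array. Data pooled from two experiments, two donors.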

B16 melanoma cells = assay: B16 melanoma lung metastasis model; type: in vivo, mice; conditions: 10 000 BMDCs loaded with glycolipid
Procedure, shortened: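 C57BL/6 mice aged 5–12 weeks. B16 cells grown in advanced RPMI with 10% FCS, glutamine and pen/strep, lifted with cell dissociation buffer and washed twice. 2x10^5 or 4x10^5 cells were injected i.v. into the tail vein within 30 min of harvest. Glycolipid-pulsed BMDCs given i.v. (6x10^4 or 1x10^4). Mice killed at day 14 and lungs removed for scoring.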

[6] = tested on: spleen DCs (CD11c CD11b double positive); assay: Co-stimulatory marker expression on spleen DCs; type: in vivo, mouse
[7] = 600 000 glycolipid-pulsed BMDCs, at 16 and 24 hours
[8] = 600 000 glycolipid-pulsed BMDCs
[9] = 10 000 pulsed BMDCs, 16 hours, compared to NU-α-GalCer and α-GalCer
[10] = 100 ng/ml loading, 24hrs, compared to α-GalCer

Row | SMILES | IL-2 production (ELISA) [1] | Kd (TCR) | serum IFN-γ levels (iNKT cells [4]; [7]) | IFN-γ levels (Figure 2 panel b, IL-12 panel) (iNKT cells [4]; [8]) | serum IL-12 levels (iNKT cells [5]) | lung nodules / anti-metastatic activity (B16 melanoma cells) | serum IFN-γ levels (iNKT cells [5]) | other results
1 | CCCCCCCCCCCCCCCCCCCCCCCCCC(=O)NC(CC1OC(CO)C(O)C(O)C1O)C(O)C(O)CCCCCCCCCCCCCC (stereo not drawn) [α-C-GalCer] | higher IL-2 levels | – | – | – | – | – | – | TCRβ expression ([1]; 2C12, 24 hours after coculture with glycolipid-pulsed CD45.1 BMDCs): clear TCRb downregulation; stability of glycolipid-CD1d complex (IL-2 normalized to 4 hours after wash off) (CD1d [2]): much slower decay compared to α-GalCer; half-life in vivo of complex with CD1d (CD1d [3]): much longer half-life in vivo
2 | CCCCCCCCCCCCCCCCCCCCCCCCCC(=O)N[C@@H](CO[C@H]1O[C@H](COC(=O)Nc2ccc(Cl)cc2)[C@H](O)[C@H](O)[C@H]1O)[C@H](O)[C@H](O)CCCCCCCCCCCCCC [4ClPhC-α-GalCer, α-GalCer-6″-(4-chlorophenyl)carbamate] | significantly differ from α-GalCer | 49.3 ± 0.3 nM | significantly higher compared to NU-α-GalCer | significantly higher compared to α-GalCer | – | – | – | reduced binding affinity (TCR; 49 nM vs. 25 nM): 2 fold
3 | CCCCCCCCCCCCCCCCCCCCCCCCCC(=O)N[C@@H](CO[C@H]1O[C@H](COC(=O)Nc2ccncc2)[C@H](O)[C@H](O)[C@H]1O)[C@H](O)[C@H](O)CCCCCCCCCCCCCC [PyrC-α-GalCer, α-GalCer-6″-(pyridin-4-yl)carbamate] | significantly differ from α-GalCer | 25 ± 3 nM | significantly higher compared to NU-α-GalCer | – | significantly higher IL-12 levels than NU-α-GalCer | superior in preventing tumor metastasis; also recorded: reduce the amount of noduli even significantly better | – | increase of IL-12 levels (iNKT cells [5]; PyrC-α-GalCer administration, mode and comparator not stated at place): 10 fold; serum IFN-γ levels (iNKT cells [4]; [9]): significantly higher; serum IL-12 levels (iNKT cells [4]; [9]): significantly higher; serum IL-12 levels (iNKT cells [4]; [7]): even after 24 hours markedly higher than for NU-α-GalCer; also recorded: significantly higher compared to NU-α-GalCer; course of IFN-γ level over time (iNKT cells [4]; glycolipid pulsed BMDCs, in contrast to 4ClPhC-α-GalCer and NU-α-GalCer): increased up to 24 hours after injection; IFN-γ production (human iNKT cells; [10]): slightly elevated; IL-4 production (human iNKT cells; [10]): less production; IL-12 production (human iNKT cells; [10]): slightly elevated; IL-13 production (human iNKT cells; [10]): less production; Th1-biased cytokine secretion (human iNKT cells; purified human iNKT cells, more IFN-γ and IL-12 and less IL-4 and IL-13 compared to α-GalCer): able to induce Th1-biased cytokine secretion; CD40 and OX40L expression ([6]; spleen DCs): induces early CD40 and OX40L upregulation
4 | CCCCCCCCCCCCCCCCCCCCCCCCCC(=O)N[C@@H](CO[C@H]1O[C@H](CO)[C@H](O)[C@H](O)[C@H]1O)[C@H](O)[C@H](O)CCCCCCCCCCCCCC [α-GalCer, alpha galactosyl ceramide, reference compound] | – | 26 nM and 26.4 nM | – | – | significantly lower | – | significantly lower | CD80 and CD86 expression ([6]; dendritic cell surface): induced upregulation of both CD80 and CD86
5 | CCCCCCCCCCCCCCCCCCCCCCCCCC(=O)N[C@@H](CO[C@H]1O[C@H](COC(=O)Nc2cccc3ccccc23)[C@H](O)[C@H](O)[C@H]1O)[C@H](O)[C@H](O)CCCCCCCCCCCCCC [NC-α-GalCer, α-GalCer-6″-(1-naphthyl)carbamate] | significantly differ from α-GalCer | 37 nM and 37.1 nM | – | – | – | – | – | –
6 | CCCCCCCCCCCCCCCCCCCCCCCCCC(=O)N[C@@H](CO[C@H]1O[C@H](CNC(=O)Nc2cccc3ccccc23)[C@H](O)[C@H](O)[C@H]1O)[C@H](O)[C@H](O)CCCCCCCCCCCCCC [NU-α-GalCer, α-GalCer-6″-(1-naphthyl)urea] | higher IL-2 levels; also recorded: significantly differ from α-GalCer | – | significantly higher compared to α-GalCer | significantly higher compared to α-GalCer | – | significantly stronger compared to α-GalCer | significantly lower; also recorded: comparable or slightly lower | –
